Data from ChEMBL document CHEMBL4346672, “Antimicrobial and KPC/AmpC inhibitory activity of functionalized benzosiloxaboroles” (Eur J Med Chem, 2019).
Active and inactive are the calls of the source. The calls are words filed in the database; no cut-off is given here.

Key:
[1] = system: Bordetella bronchiseptica; assay: Antibacterial activity against Bordetella bronchiseptica ATCC 4617 assessed as diameter of zone inhibition measured after 18 hrs by CLSI disc diffusion method; type: functional
Method in brief: (§1)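 Disc diffusion on Mueller-Hinton II agar. Compounds dissolved in DMSO. Strains stored at -80 °C and subcultured twice on tryptic soy agar before testing. Inhibition zones read after 35 °C, 18 h.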

[2] = system: Meyerozyma guilliermondii; assay: Antifungal activity against Candida guilliermondii IBA 155 assessed as diameter of zone inhibition incubated for 24 hrs by CLSI disc diffusion method; type: functional
Method in brief: (§2)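 Yeast disc diffusion on Mueller-Hinton agar supplemented with 2% glucose and 0.5 mg/L methylene blue. Compounds in DMSO. Yeasts subcultured on Sabouraud dextrose agar before testing. Zones read after 35 °C, 24 h.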

[3] = system: Klebsiella pneumoniae; settings: ATCC 13883
[4] = system: Enterobacter cloacae; assay: Antibacterial activity against Enterobacter cloacae DSM 6234 assessed as diameter of zone inhibition measured after 18 hrs by CLSI disc diffusion method; type: functional; method in brief: as §1
[5] = system: Bacillus subtilis; assay: Antibacterial activity against Bacillus subtilis ATCC 6633 assessed as diameter of zone inhibition measured after 18 hrs by CLSI disc diffusion method; type: functional; method in brief: as §1
[6] = system: Pseudomonas aeruginosa; assay: Antibacterial activity against Pseudomonas aeruginosa ATCC 27853 assessed as diameter of zone inhibition measured after 18 hrs by CLSI disc diffusion method; type: functional, organism-based; method in brief: as §1
[7] = system: Candida parapsilosis; assay: Antifungal activity against Candida parapsilosis ATCC 22019 assessed as diameter of zone inhibition incubated for 24 hrs by CLSI disc diffusion method; type: functional; method in brief: as §2
[8] = system: Stenotrophomonas maltophilia; assay: Antibacterial activity against Stenotrophomonas maltophilia ATCC 13637 assessed as diameter of zone inhibition measured after 18 hrs by CLSI disc diffusion method; type: functional; method in brief: as §1
[9] = system: Serratia marcescens; settings: ATCC 13880
[10] = system: Acinetobacter baumannii; assay: Antibacterial activity against Acinetobacter baumannii ATCC 19606 assessed as diameter of zone inhibition measured after 18 hrs by CLSI disc diffusion method; type: functional; method in brief: as §1
[11] = system: Candida tropicalis; assay: Antifungal activity against Candida tropicalis IBA 171 assessed as diameter of zone inhibition incubated for 24 hrs by CLSI disc diffusion method; type: functional; method in brief: as §2
[12] = system: Enterococcus faecium; assay: Antibacterial activity against Enterococcus faecium ATCC 6057 assessed as diameter of zone inhibition measured after 18 hrs by CLSI disc diffusion method; type: functional; method in brief: as §1
[13] = system: Staphylococcus epidermidis; assay: Antibacterial activity against Staphylococcus epidermidis ATCC 12228 assessed as diameter of zone inhibition measured after 18 hrs by CLSI disc diffusion method; type: functional; method in brief: as §1
[14] = system: Saccharomyces cerevisiae; assay: Antifungal activity against Saccharomyces cerevisiae ATCC 9763 diameter of zone inhibition incubated for 24 hrs by CLSI disc diffusion method; type: functional
Method in brief: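 Disc-diffusion run on Mueller-Hinton II agar with 2% glucose and 0.5 mg/L methylene blue, using compounds in DMSO. Yeast was precultured on Sabouraud dextrose agar (24–48 h, 30 °C). Zones read after 24 h at 35 °C.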

[15] = system: Proteus mirabilis; assay: Antibacterial activity against Proteus mirabilis ATCC 12453 assessed as diameter of zone inhibition measured after 18 hrs by CLSI disc diffusion method; type: functional; method in brief: as §1
[16] = system: Staphylococcus aureus; assay: Antibacterial activity against Staphylococcus aureus ATCC 6538P assessed as diameter of zone inhibition measured after 18 hrs by CLSI disc diffusion method; type: functional; method in brief: as §1
[17] = system: Candida albicans; assay: Antifungal activity against Candida albicans ATCC 90028 assessed as diameter of zone inhibition incubated for 24 hrs by CLSI disc diffusion method; type: functional; method in brief: as §2
[18] = system: Escherichia coli; assay: Antibacterial activity against Escherichia coli ATCC 25922 assessed as diameter of zone inhibition measured after 18 hrs by CLSI disc diffusion method; type: functional; method in brief: as §1
[19] = system: Burkholderia cepacia; assay: Antibacterial activity against Burkholderia cepacia ATCC 25416 assessed as diameter of zone inhibition measured after 18 hrs by CLSI disc diffusion method; type: functional; method in brief: as §1
[20] = system: Enterococcus faecalis; assay: Antibacterial activity against Enterococcus faecalis ATCC 29212 assessed as diameter of zone inhibition measured after 18 hrs by CLSI disc diffusion method; type: functional; method in brief: as §1
[21] = system: Pichia kudriavzevii; assay: Antifungal activity against Candida krusei ATCC 6258 assessed as diameter of zone inhibition incubated for 24 hrs by CLSI disc diffusion method; type: functional; method in brief: as §2
[22] = Dissociation constant, pKa1 of compound in 0.1 M NaOH by potentiometric analysis; type: physicochemical

pKa [22]: 6.5
Structure (SMILES): C[Si]1(C)OB(O)c2cccc(Cl)c21
diameter of the inhibition zone (DIZ) [1]: inactive
diameter of the inhibition zone (DIZ) [2]: 25 mm
DIZ [3]: inactive
diameter of the inhibition zone (DIZ) [4]: inactive
diameter of the inhibition zone (DIZ) [5]: 32 mm
diameter of the inhibition zone (DIZ) [6]: inactive
diameter of the inhibition zone (DIZ) [7]: 12 mm
diameter of the inhibition zone (DIZ) [8]: 13 mm
DIZ [9]: inactive
diameter of the inhibition zone (DIZ) [10]: inactive
diameter of the inhibition zone (DIZ) [11]: 12 mm
diameter of the inhibition zone (DIZ) [12]: 20 mm
diameter of the inhibition zone (DIZ) [13]: 33 mm
diameter of the inhibition zone (DIZ) [14]: 30 mm
diameter of the inhibition zone (DIZ) [15]: 19 mm
diameter of the inhibition zone (DIZ) [16]: 34 mm
diameter of the inhibition zone (DIZ) [17]: 17 mm
diameter of the inhibition zone (DIZ) [18]: inactive
diameter of the inhibition zone (DIZ) [19]: inactive
diameter of the inhibition zone (DIZ) [20]: 15 mm
diameter of the inhibition zone (DIZ) [21]: 17 mm
